In publication PMC12138345 (RSC Advances, 2025):
Where a name gives a salt, the structure may show the parent alone. Read-outs that look alike come from different tables or passages of the source.

Tests used:
CtPilB = molecular target: T1, CtPilB (Chloracidobacterium thermophilum, UniProt G2LDI3); assay: CtPilB ATPase malachite green assay; assay type: biochemical; details: for inhibition at 30 µM: read-out: % Inhib. 30 μM; for inhibition at 3 µM: read-out: % Inhib. 3 μM
T1 sequence (G2LDI3 140-614): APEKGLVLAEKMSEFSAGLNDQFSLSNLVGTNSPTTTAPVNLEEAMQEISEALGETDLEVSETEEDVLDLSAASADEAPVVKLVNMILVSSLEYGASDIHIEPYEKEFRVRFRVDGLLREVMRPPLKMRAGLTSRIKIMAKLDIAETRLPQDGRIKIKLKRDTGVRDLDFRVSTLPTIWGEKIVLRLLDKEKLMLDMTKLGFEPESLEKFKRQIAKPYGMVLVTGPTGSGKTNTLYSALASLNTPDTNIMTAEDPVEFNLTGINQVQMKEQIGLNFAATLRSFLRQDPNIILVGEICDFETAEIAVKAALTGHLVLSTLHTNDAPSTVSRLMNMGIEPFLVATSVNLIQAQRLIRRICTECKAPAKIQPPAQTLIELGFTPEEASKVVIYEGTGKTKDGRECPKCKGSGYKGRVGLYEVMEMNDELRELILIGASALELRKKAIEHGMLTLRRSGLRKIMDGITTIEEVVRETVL
In short: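 N-terminally truncated CtPilB hexamer (lacking residues 1–139, purified), 3.3 nM, with 1 mM ATP, 2% DMSO and test compound, 54 °C, 30 min. Quenched with 30% TCA; phosphate detected by malachite green/ammonium molybdate, absorbance at 620 nm, room temperature. Screen at 3 and 30 μM with benserazide as benchmark; IC50 from concentration–response fits.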

apyrase = assay: Apyrase ATPase selectivity assay; assay type: biochemical; details: varying concentrations up to 64 μM; 1 mM ATP, 37 °C, 30 min; p-value > 0.05
In short: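 Commercial apyrase (6.7 × 10−7 U μl−1) with 1 mM ATP in 20 mM MES, 50 mM NaCl, 5 mM CaCl2, 1 mM DTT, 2% DMSO, test compound up to 64 μM, 37 °C, 30 min. Stopped with 30% TCA; released phosphate measured by malachite green assay. Biological experiments run in duplicate; concentrations compared statistically.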

Row | inhibition at 30 µM (CtPilB) | inhibition at 3 µM (CtPilB) | SMILES | also measured
1 | 27 ± 19% |  | NNC(=O)[C@@H](N)CO [compound 4, (S)-2-Amino-3-hydroxypropanehydrazide dihydrochloride] | 
2 | 92 ± 5% | 55 ± 8% | NCC(=O)N/N=C/c1c(O)cccc1O [11a, (E)-2-Amino-N′-(2,6-dihydroxybenzylidene)acetohydrazide hydrochloride] | 
3 | 74 ± 5% | 32 ± 12% | N[C@H](CO)C(=O)NNCc1c(O)cccc1O [7g, (R)-2-Amino-N′-(2,6-dihydroxybenzyl)-3-hydroxypropanehydrazide hydrochloride] | 
4 | 86 ± 3% | 65 ± 5% | N[C@H](CO)C(=O)N/N=C/c1c(O)cccc1O [8g, (R,E)-2-Amino-N′-(2,6-dihydroxybenzylidene)-3-hydroxypropanehydrazide hydrochloride] | IC50 (CtPilB; dose–response 0.01–50 μM, benserazide as control): 1.32 µM
5 | 23 ± 21% |  | N[C@H](CO)C(=O)N/N=C/c1ccccc1O [8a, (R,E)-2-Amino-3-hydroxy-N′-(2-hydroxybenzylidene)propanehydrazide hydrochloride] | 
6 | 32 ± 4% |  | N[C@H](CO)C(=O)NNCc1ccccc1O [7a, (R)-2-Amino-3-hydroxy-N′-(2-hydroxybenzyl)propanehydrazide hydrochloride] | 
7 | 67 ± 4% |  | COc1cccc(O)c1/C=N/NC(=O)[C@H](N)CO [8h, (R,E)-2-Amino-3-hydroxy-N′-(2-hydroxy-6-methoxybenzylidene)propanehydrazide hydrochloride] | 
8 | 91 ± 8% | 71 ± 4% | Cl.N[C@H](CO)C(=O)N/N=C/c1c(O)ccc(O)c1O [8k, (R,E)-2-Amino-3-hydroxy-N′-(2,3,6-trihydroxybenzylidene)propanehydrazide hydrochloride] | IC50 (CtPilB): 1.06 µM; Inhibition of apyrase ATPase activity (apyrase): no significant difference
9 | 80 ± 16% | 40 ± 26% | N[C@H](CO)C(=O)N/N=C/c1cc(O)ccc1O (mixture of isomers) [8f, (R,E)-2-Amino-N′-(2,5-dihydroxybenzylidene)-3-hydroxypropanehydrazide hydrochloride] | 
10 | 18 ± 9% |  | N[C@H](CO)C(=O)N/N=C/c1cccc(O)c1 [8b, (R,E)-2-Amino-3-hydroxy-N′-(3-hydroxybenzylidene)propanehydrazide hydrochloride] | 

More lines, now with the values behind:

Row | SMILES | inhibition at 30 µM (CtPilB) | inhibition at 3 µM (CtPilB) | also measured
11 | N[C@H](CO)C(=O)N/N=C/c1ccc(O)c(O)c1 [8i, (R,E)-2-Amino-N′-(3,4-dihydroxybenzylidene)-3-hydroxypropanehydrazide hydrochloride] | 14 ± 4% |  | 
12 | N[C@H](CO)C(=O)N/N=C/c1cccc(O)c1O [8d, (R,E)-2-Amino-N′-(2,3-dihydroxybenzylidene)-3-hydroxypropanehydrazide hydrochloride] | 84 ± 4% |  | 
13 | N[C@H](CO)C(=O)N/N=C/c1ccc(O)c(O)c1O [8j, (R,E)-2-Amino-3-hydroxy-N′-(2,3,4-trihydroxybenzylidene)propanehydrazide hydrochloride] | 84 ± 2% | 35 ± 9% | 
14 | Cl.N[C@H](CS)C(=O)N/N=C/c1c(O)cccc1O [11c, (S,E)-2-Amino-N′-(2,6-dihydroxybenzylidene)-3-mercaptopropanehydrazide hydrochloride] | 97 ± 11% | 90 ± 1% | IC50 (CtPilB): 0.58 µM; Potency relative to benserazide (CtPilB; ratio of IC50 values): 6 fold; Inhibition of apyrase ATPase activity (apyrase): no significant difference
15 | N[C@H](CO)C(=O)NNCc1ccc(O)cc1O [7e, (R)-2-Amino-N′-(2,4-dihydroxybenzyl)-3-hydroxypropanehydrazide hydrochloride] | 40 ± 2% |  | 
16 | COc1ccc(/C=N/NC(=O)[C@H](N)CO)c(OC)c1OC.Cl [8l, (R,E)-2-Amino-3-hydroxy-N′-(2,3,4-trimethoxybenzylidene)propanehydrazide hydrochloride] |  |  | Activity against PilB (in words) (CtPilB; screen at 3 and 30 μM): essentially had no activity
17 | N[C@H](CO)C(=O)NNCc1cc(O)ccc1O [7f, (R)-2-Amino-N′-(2,5-dihydroxybenzyl)-3-hydroxypropanehydrazide hydrochloride] | 45 ± 6% |  | 
18 | N[C@H](CO)C(=O)NNCc1cccc(O)c1O [7d, (R)-2-Amino-N′-(2,3-dihydroxybenzyl)-3-hydroxypropanehydrazide hydrochloride] | 78.2 ± 4% | 19 ± 12% | 
19 | N[C@H](CO)C(=O)N/N=C/c1ccc(O)cc1 [8c, (R,E)-2-Amino-3-hydroxy-N′-(4-hydroxybenzylidene)propanehydrazide hydrochloride] | 2 ± 3% |  | 
20 | N[C@H](CO)C(=O)N/N=C/c1ccc(O)cc1O [8e, (R,E)-2-Amino-N′-(2,4-dihydroxybenzylidene)-3-hydroxypropanehydrazide hydrochloride] | 69 ± 10% |  | 
21 | C[C@@H](N)C(=O)N/N=C/c1c(O)cccc1O [11b, (R,E)-2-amino-N′-(2,6-dihydroxybenzylidene)propanehydrazide hydrochloride] | 87 ± 4% | 26 ± 11% | 
22 | NC(CO)C(=O)NNCc1ccc(O)c(O)c1O (stereo not shown) [Benserazide, reference compound] | 80 ± 8% | 34 ± 10% | IC50 (CtPilB): 3.68 µM; Inhibition of apyrase ATPase activity (apyrase): no significant difference
